Test results: ChEMBL document CHEMBL1142229, “Docosahexaenoic acid alters bilayer elastic properties” (Proc Natl Acad Sci U S A, 2007)
Active and inactive are the calls of the source. No cut-off for these calls is given here.

Tests used:
[1] = Partition coefficient (x10-4) across dioleoylphosphatidylcholine bilayer in presence of cholesterol; format: ADME; conditions: lipid bilayer/electrolyte
How it was run: (§1)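 Lipid/electrolyte partition coefficient measured with ADIFAB (0.2 μM) in 1 M NaCl, 10 mM Hepes, pH 7.0 at 25 ± 1°C. Extruded vesicles at ≈100 μM phospholipid; total fatty acid raised stepwise over 3–30 μM, 3–5 min equilibration per step. Emission read at 432 and 505 nm (excitation 386 nm), corrected for cuvette binding. Kp from free vs total FA and Vm/Va; triplicate, averaged over concentrations.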

[2] = Partition coefficient (x10-4) across dieicosenoyl-phosphatidylcholine bilayer; format: ADME; conditions: lipid bilayer/electrolyte; how it was run: as §1
[3] = Effect on gramicidin channel 13 activity
How it was run: (§2)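 Planar bilayers of DC18:1PC (20 mg/ml in n-decane) across a ≈1.6 mm hole in a Teflon partition, in 1 M NaCl, 10 mM Hepes, pH 7.0. Opposite-helix-sense gA analogue pairs, gA(13) and AgA(15). Fatty acid added to both sides from ethanolic stock with NaOH and BHT, stirred 5 min, equilibrated 10 min. Single-channel currents and lifetimes recorded before and after addition. Where stated, cholesterol:DC18:1PC molar ratio 1:1.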

[4] = Activity at gramicidin A negative channel 15 assessed as increase in single channel current; how it was run: as §2
[5] = Activity at gramicidin channel 13 assessed as increase in single channel current; how it was run: as §2
[6] = Activity at gramicidin channel 13 assessed as increase in single channel current at 10 uM; how it was run: as §2
[7] = Activity at gramicidin channel 13 assessed as increase in single channel current at 10 uM in presence of cholesterol; how it was run: as §2
[8] = Partition coefficient (x10-4) across dioleoylphosphatidylcholine bilayer; format: ADME; conditions: lipid bilayer/electrolyte; how it was run: as §1

| Partition coefficient [1] | Partition coefficient [2] | Activity [3] | Activity [4] | Activity [5] | Activity [6] | Activity [7] | Partition coefficient [8] | SMILES |
| --- | --- | --- | --- | --- | --- | --- | --- | --- |
| 19 | 20 | Active | Active | Active | 15% | 65% | 20 | CC/C=C\C/C=C\C/C=C\C/C=C\C/C=C\C/C=C\CCC(=O)O [DOCONEXENT] |
|  | 246 | inactive | inactive | inactive | 5% | 15% | 254 | CCCCCCCC/C=C\CCCCCCCC(=O)O [OLEIC ACID] |
